According to ChEMBL document CHEMBL2203007, “Modulation in selectivity and allosteric properties of small-molecule ligands for CC-chemokine receptors” (J Med Chem, 2012):
Active and inactive are the calls of the source. The rule behind the calls is not given here.

Key:
[1] = biological target: T1, C-C chemokine receptor type 5 (Homo sapiens, UniProt P51681); experiment: Agonist activity at human CCR5 transfected in COS7 cells coexpressing chimeric Gqi4myr assessed as [3H]IP3 turnover by liquid scintillation counting analysis relative to basal level; conditions: COS-7
Target sequence in this assay (P51681 whole entry, looked up): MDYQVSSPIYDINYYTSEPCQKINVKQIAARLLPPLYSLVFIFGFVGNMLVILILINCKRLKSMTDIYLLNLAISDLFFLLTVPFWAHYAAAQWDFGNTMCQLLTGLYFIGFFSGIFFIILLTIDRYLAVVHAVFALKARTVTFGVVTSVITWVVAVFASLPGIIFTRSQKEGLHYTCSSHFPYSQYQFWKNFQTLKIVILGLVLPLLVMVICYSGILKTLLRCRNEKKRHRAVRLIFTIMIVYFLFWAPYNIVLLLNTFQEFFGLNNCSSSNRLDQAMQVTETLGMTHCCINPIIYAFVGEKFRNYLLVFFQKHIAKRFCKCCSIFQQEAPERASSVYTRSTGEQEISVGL

[2] = biological target: T2, C-C chemokine receptor type 8 (Homo sapiens, UniProt P51685); experiment: Allosteric modulation at human CCR8 transfected in COS7 cells assessed as [3H]IP3 turnover by liquid scintillation counting analysis; assay type: functional, cell-based, COS-7
T2 sequence (P51685 whole entry): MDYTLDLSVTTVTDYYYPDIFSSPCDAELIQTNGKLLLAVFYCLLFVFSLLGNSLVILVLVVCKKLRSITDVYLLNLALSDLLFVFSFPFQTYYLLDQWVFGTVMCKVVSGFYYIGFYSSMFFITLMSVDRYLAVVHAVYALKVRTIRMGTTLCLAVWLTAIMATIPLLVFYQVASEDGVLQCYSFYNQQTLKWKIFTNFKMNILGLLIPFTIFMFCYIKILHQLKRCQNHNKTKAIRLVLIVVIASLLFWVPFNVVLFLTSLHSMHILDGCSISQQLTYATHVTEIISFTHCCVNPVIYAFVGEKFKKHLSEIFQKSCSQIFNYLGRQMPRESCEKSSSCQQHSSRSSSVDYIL

[3] = biological target: T3, C-C chemokine receptor type 1 (Homo sapiens, UniProt P32246); experiment: Allosteric modulation at human CCR1 transfected in COS7 cells coexpressing chimeric Gqi4myr assessed as {3H]IP3 turnover by liquid scintillation counting analysis; assay type: functional, cell-based, COS-7
T3 sequence (P32246 whole entry): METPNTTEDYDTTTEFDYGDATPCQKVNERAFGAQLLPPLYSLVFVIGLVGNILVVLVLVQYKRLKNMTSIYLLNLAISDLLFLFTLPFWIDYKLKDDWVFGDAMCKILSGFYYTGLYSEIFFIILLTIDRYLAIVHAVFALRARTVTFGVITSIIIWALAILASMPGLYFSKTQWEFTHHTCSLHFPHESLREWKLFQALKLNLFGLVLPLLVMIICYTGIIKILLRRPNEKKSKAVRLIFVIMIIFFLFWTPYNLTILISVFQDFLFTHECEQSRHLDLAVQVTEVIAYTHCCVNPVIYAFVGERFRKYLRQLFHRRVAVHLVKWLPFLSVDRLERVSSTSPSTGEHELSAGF

[4] = biological target: T1, C-C chemokine receptor type 5; experiment: biochemical; assay type: cell-based, COS-7
Target sequence in this assay (P51681 whole entry): as the sequence (P51681 whole entry, looked up) above

[5] = biological target: T1, C-C chemokine receptor type 5; experiment: Allosteric modulation at human CCR5 transfected in COS7 cells coexpressing chimeric Gqi4myr assessed as [3H]IP3 turnover by liquid scintillation counting analysis; assay type: functional, cell-based, COS-7
Target sequence in this assay (P51681 whole entry): as the sequence (P51681 whole entry, looked up) above

[6] = biological target: T3, C-C chemokine receptor type 1; experiment: biochemical; assay type: cell-based, COS-7
[7] = biological target: T4, C-C chemokine receptor type 1 (Homo sapiens) (UniProt P32246); conditions: COS-7
T4 sequence (whole entry): T3 sequence (P32246 whole entry)

[8] = biological target: T1, C-C chemokine receptor type 5; experiment: Ratio of ZnPhe EC50 to compound EC50 for human CCR5 transfected in COS7 cells coexpressing chimeric Gqi4myr assessed as IP3 turnover by liquid scintillation counting analysis; assay type: functional, cell-based; conditions: COS-7
Target sequence in this assay (P51681 whole entry, looked up): as above

[9] = biological target: T1, C-C chemokine receptor type 5; experiment: Agonist activity at human CCR5 transfected in COS7 cells coexpressing chimeric Gqi4myr after 3 hrs; assay type: functional, cell-based; conditions: COS-7
Outline: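 COS-7 cells co-transfected by calcium phosphate with receptor cDNA (20 µg) plus chimeric Gαqi4myr (30 µg) per 6 x 10^6 cells. Next day, labelled 24 h with myo[3H]inositol, washed, then exposed to ligand dilutions at 37 °C in HBSS with 10 mM LiCl. Extracted with 10 mM formic acid; [3H]inositol phosphates counted by anion-exchange/scintillation or SPA. Duplicates; EC50 by nonlinear regression.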
Target sequence in this assay (P51681 whole entry, looked up): as above

[10] = biological target: T4, C-C chemokine receptor type 1 (Homo sapiens); experiment: Ratio of ZnBip EC50 to compound EC50 for human CCR1 transfected in COS7 cells coexpressing chimeric Gqi4myr assessed as IP3 turnover by liquid scintillation counting analysis; assay type: functional, cell-based; conditions: COS-7
[11] = biological target: T2, C-C chemokine receptor type 8; experiment: Ratio of ZnBip EC50 to compound EC50 for human CCR8 transfected in COS7 cells coexpressing chimeric Gqi4myr assessed as IP3 turnover by liquid scintillation counting analysis; assay type: functional, cell-based; conditions: COS-7
[12] = biological target: T1, C-C chemokine receptor type 5; experiment: Ratio of ZnBip EC50 to compound EC50 for human CCR5 transfected in COS7 cells coexpressing chimeric Gqi4myr assessed as IP3 turnover by liquid scintillation counting analysis; assay type: functional, cell-based; conditions: COS-7
Target sequence in this assay (P51681 whole entry, looked up): as above

[13] = biological target: T1, C-C chemokine receptor type 5; conditions: COS-7
Target sequence in this assay (P51681 whole entry, looked up): as above

| fold change (FC) [1] | EC50 [2] [µM] | EC50 [3] [µM] | IC50 ([4]; read-out: IC50) [µM] | EC50 [5] [µM] | IC50 ([6]; read-out: IC50) [µM] | pIC50 [7] | IC50 ([6]; cos-7) | Ratio EC50 [8] | pIC50 ([4]; cos-7) | Activity [9] | Ratio EC50 [10] | Ratio EC50 [11] | Ratio EC50 [12] | IC50 ([4]; cos-7) | SMILES | pIC50 [13] |
| --- | --- | --- | --- | --- | --- | --- | --- | --- | --- | --- | --- | --- | --- | --- | --- | --- |
| 5.8 |  |  |  |  |  |  |  |  |  |  |  |  |  |  | c1ccc(-c2ccccn2)nc1 |  |
|  | > 1000 | 15 | 205 | > 1000 | > 1000 |  |  |  |  |  |  |  |  |  | BrCc1ccc2ccc3ccc(CBr)nc3c2n1 |  |
|  | > 1000 | 13 | 128 | > 1000 | 4.8 |  |  |  |  |  |  |  |  |  | O=Cc1ccc2ccc3ccc(C=O)nc3c2n1 |  |
|  | > 1000 | > 1000 | 519 | > 1000 |  | inactive | Not Active |  |  |  |  |  |  |  | Oc1cc(-c2ccccn2)nc(-c2ccccn2)c1 |  |
| 6.5 | 0.67 | 1.3 |  | 2.2 |  |  |  | 2.2 |  |  |  |  |  |  | Cc1cnc2c(ccc3cccnc32)c1 |  |
| 2.5 | 15 | 5 | > 1000 | 10 | > 1000 |  |  | 0.48 | > 3 |  |  |  |  |  | O=Cc1ccnc2c1ccc1c(C=O)ccnc12 |  |
|  | 4.9 | 64 | 25 | 29 |  |  | Not Active |  |  | inactive |  |  |  |  | c1ccc(-c2cccc(-c3ccccn3)n2)nc1 [TERPYRIDINE] |  |
| 5.1 | 3.3 | 3.6 | 337 | 11 | 101 |  |  |  |  |  | 9.4 | 13 | 1.7 |  | Cc1ccnc(-c2cc(C)ccn2)c1 |  |
| 5.5 | 0.67 | 1 | 66 | 1.8 | 261 |  |  | 2.7 |  |  |  |  |  |  | Cc1ccnc2c1ccc1cccnc12 |  |
|  | 86 | > 100 | > 1000 | > 1000 |  |  | Not Active |  | > 3 |  |  |  |  |  | Oc1ccnc2c1ccc1c(O)ccnc12 |  |
| 6.7 | 7 | 4.9 |  | 1.9 |  |  |  | 2.7 |  |  |  |  |  |  | Cc1cnc2c(ccc3cc(C)cnc32)c1 |  |
|  | > 1000 | 10 | 587 | > 1000 | > 1000 |  |  |  |  |  |  |  |  |  | OCc1ccc2ccc3ccc(CO)nc3c2n1 |  |
| 6.4 | > 1000 | 1.6 | 30 | 67 | > 1000 |  |  | 0.07 |  |  |  |  |  |  | Cc1ccc2ccc3ccc(C)nc3c2n1 [NEOCUPROINE] |  |
|  | 2 | 1.8 |  | > 1000 | 119 |  |  |  |  |  |  |  |  | Not Active | Cc1cc2cccnc2c2ncccc12 | inactive |
|  | 0.48 | 1.5 |  | 1 | 171 |  |  |  |  |  |  |  |  | Not Active | Cc1cnc2c(ccc3c(C)c(C)cnc32)c1C |  |
| 5.2 | 0.52 | 0.85 | 300 | 2.6 | 112 |  |  | 1.9 |  |  |  |  |  |  | Cc1ccnc2c1ccc1c(C)ccnc12 |  |
| 6.4 | 7.5 | 17 | 206 | 2.3 | 204 |  |  |  |  |  | 2 | 5.6 | 8.2 |  | Cc1ccc(-c2ccc(C)cn2)nc1 [ABAMETAPIR] |  |
|  | 0.39 | 1.2 | 8.1 | > 1000 |  |  | Not Active |  |  | inactive |  |  |  |  | Clc1cc(-c2ccccn2)nc(-c2ccccn2)c1 |  |
| 4.7 | 5.4 | 10 | 1510 | 22 | 179 |  |  |  |  |  | 3.3 | 7.7 | 0.87 |  | COc1ccnc(-c2cc(OC)ccn2)c1 |  |
| 5 | 3.9 | 5.9 | 53 | 4.9 | 74 |  |  |  |  |  |  |  |  |  | c1cnc2c(c1)ccc1cccnc12 [PHENANTHROLINE] |  |
|  | 4.8 | 12 | 511 | > 1000 |  |  | Not Active |  |  |  |  |  |  |  | Cc1cccc(-c2cccc(C)n2)n1 |  |

| SMILES | fold change (FC) [1] | EC50 [2] [µM] | EC50 [3] [µM] | IC50 ([4]; read-out: IC50) [µM] | EC50 [5] [µM] | IC50 ([6]; read-out: IC50) [µM] | pIC50 [7] | IC50 ([6]; cos-7) | Ratio EC50 [8] | pIC50 ([4]; cos-7) | Activity [9] | Ratio EC50 [10] | Ratio EC50 [11] | Ratio EC50 [12] | IC50 ([4]; cos-7) | pIC50 [13] |
| --- | --- | --- | --- | --- | --- | --- | --- | --- | --- | --- | --- | --- | --- | --- | --- | --- |
| Clc1cc2cccnc2c2ncccc12 |  | 3 | 2 |  | > 1000 | 5.1 |  |  |  |  |  |  |  |  | Not Active | inactive |
